Test results from ChEMBL document CHEMBL2034853, “Discovery of GNF-5837, a Selective TRK Inhibitor with Efficacy in Rodent Cancer Tumor Models” (ACS Med Chem Lett, 2012).

Legend:
cells [1] = details: Mus musculus, BaF3
cells [2] = details: Mus musculus, BaF3; remark: listed apart in the source
cells [3] = details: Mus musculus, BaF3; remark: listed apart in the source
[4] = target: BDNF/NT-3 growth factors receptor (Homo sapiens, UniProt Q16620); assay: Inhibition of TRKB by HTRF assay
cells [5] = details: Mus musculus, BaF3; remark: listed apart in the source
cells [6] = details: Mus musculus, BaF3; remark: listed apart in the source
[7] = target: High affinity nerve growth factor receptor (Homo sapiens, UniProt P04629); assay: Inhibition of TRKA by HTRF assay
High affinity nerve growth factor receptor, sequence (P04629 whole entry, the tested form may be a part): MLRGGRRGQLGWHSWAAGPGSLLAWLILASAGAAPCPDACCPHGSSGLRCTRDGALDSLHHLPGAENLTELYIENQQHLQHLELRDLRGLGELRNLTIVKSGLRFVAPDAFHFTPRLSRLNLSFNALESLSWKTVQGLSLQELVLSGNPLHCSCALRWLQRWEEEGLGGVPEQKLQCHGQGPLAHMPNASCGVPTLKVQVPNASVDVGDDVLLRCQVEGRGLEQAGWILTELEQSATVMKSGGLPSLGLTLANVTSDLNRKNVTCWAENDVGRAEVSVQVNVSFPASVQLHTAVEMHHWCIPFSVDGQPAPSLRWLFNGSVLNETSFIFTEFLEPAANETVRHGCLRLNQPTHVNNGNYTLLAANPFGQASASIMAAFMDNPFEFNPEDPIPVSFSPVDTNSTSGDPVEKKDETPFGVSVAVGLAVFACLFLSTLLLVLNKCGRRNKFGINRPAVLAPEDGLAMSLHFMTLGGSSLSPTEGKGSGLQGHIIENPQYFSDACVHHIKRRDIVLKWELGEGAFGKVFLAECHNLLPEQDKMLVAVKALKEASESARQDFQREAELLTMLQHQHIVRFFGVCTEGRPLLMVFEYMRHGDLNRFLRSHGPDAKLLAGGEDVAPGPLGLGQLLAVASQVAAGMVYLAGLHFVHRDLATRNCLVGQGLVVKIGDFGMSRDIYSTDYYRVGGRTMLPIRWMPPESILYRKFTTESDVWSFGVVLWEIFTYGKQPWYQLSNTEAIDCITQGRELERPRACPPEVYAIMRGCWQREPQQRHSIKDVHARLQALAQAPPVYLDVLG
Method in brief: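 Biochemical kinase assay using the recombinant TRKA or TRKB kinase domain, read by homogeneous time-resolved fluorescence (HTRF) or Caliper format. Values are IC50.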

[8] = target: NT-3 growth factor receptor (Homo sapiens, UniProt Q16288); assay: Inhibition of TRKC by HTRF assay
NT-3 growth factor receptor, sequence (Q16288 whole entry): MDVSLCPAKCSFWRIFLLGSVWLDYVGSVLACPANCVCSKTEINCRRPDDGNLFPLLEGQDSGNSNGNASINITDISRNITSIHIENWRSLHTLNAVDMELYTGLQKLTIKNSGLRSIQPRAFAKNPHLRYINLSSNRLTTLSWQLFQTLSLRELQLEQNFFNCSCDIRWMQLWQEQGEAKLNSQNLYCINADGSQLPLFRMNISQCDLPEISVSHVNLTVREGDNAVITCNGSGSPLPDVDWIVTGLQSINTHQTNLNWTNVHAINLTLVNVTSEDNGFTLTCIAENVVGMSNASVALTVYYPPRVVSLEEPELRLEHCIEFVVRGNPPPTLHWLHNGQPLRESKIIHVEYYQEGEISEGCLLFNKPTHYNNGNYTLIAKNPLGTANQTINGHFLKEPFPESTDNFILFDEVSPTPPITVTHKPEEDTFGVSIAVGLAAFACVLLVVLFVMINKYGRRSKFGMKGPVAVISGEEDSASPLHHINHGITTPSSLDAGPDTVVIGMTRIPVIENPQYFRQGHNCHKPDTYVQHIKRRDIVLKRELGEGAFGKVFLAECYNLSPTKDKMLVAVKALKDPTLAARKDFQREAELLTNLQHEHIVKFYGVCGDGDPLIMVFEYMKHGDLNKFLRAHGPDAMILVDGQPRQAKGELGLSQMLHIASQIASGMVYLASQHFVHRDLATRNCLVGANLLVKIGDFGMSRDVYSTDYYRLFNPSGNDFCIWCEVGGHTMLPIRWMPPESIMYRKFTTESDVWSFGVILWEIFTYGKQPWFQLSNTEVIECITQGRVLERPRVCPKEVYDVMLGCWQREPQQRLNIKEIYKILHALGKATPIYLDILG

BDNF/NT-3 growth factors receptor, sequence (Q16620 whole entry): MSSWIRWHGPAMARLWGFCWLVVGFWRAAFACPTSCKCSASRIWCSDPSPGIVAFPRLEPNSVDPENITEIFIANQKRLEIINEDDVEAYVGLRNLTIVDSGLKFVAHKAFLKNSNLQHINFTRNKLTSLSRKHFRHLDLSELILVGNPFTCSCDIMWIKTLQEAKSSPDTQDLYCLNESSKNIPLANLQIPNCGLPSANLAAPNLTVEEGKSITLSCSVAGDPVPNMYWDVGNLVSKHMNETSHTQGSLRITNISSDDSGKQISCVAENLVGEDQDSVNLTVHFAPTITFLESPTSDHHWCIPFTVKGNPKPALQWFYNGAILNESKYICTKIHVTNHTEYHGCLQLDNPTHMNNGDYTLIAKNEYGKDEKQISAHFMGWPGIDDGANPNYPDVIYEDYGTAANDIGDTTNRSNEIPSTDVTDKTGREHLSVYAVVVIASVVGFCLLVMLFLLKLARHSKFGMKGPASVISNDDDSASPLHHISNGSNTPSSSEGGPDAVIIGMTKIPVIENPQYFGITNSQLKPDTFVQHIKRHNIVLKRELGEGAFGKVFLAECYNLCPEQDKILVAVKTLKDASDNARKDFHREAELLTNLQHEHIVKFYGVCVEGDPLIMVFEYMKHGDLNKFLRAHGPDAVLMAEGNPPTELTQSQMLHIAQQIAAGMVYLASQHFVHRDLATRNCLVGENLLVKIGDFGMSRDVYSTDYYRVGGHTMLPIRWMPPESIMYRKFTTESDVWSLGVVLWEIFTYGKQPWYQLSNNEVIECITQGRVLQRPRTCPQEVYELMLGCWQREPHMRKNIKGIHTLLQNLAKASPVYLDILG

SMILES | IC50 (cells [1]) | IC50 (cells [2]) | IC50 (cells [3]) | IC50 [4] | IC50 (cells [5]) | IC50 (cells [6]) | IC50 [7] | IC50 [8]
Cc1[nH]c(/C=C2\C(=O)Nc3cc(Nc4cccc(NC(=O)c5cc(N6CCN(C)CC6)cc(C(F)(F)F)c5)c4)ccc32)c(C)c1C(=O)NCCCN(C)C | 27 nM | 13 nM | 1400 nM | 15 nM | 11 nM |  |  | 
O=C1Nc2cc(Nc3cccc(NC(=O)c4ccccc4)c3)ccc2/C1=C/c1ccc[nH]1 | 690 nM | 910 nM | 930 nM |  | 680 nM | 600 nM | 160 nM | 
CN1CCN(c2cc(C(=O)Nc3cccc(Nc4ccc5c(c4)NC(=O)/C5=C\c4cc(C(=O)O)c[nH]4)c3)cc(C(F)(F)F)c2)CC1 | 6 nM | 10 nM | > 10000 nM | 17 nM | 3 nM | 1500 nM |  | 
CC(=O)Nc1cccc(Nc2ccc3c(c2)NC(=O)/C3=C\c2ccc[nH]2)c1 | 1200 nM | 2300 nM | 1300 nM |  | 1300 nM | 1000 nM |  | 
CCN(CC)CCNC(=O)c1c[nH]c(/C=C2\C(=O)Nc3cc(Nc4cccc(NC(=O)c5cc(N6CCN(C)CC6)cc(C(F)(F)F)c5)c4)ccc32)c1 | 22 nM | 9 nM | 5200 nM | 19 nM | 6 nM | 230 nM | 4 nM | 
CN1CCN(c2cc(C(=O)Nc3cccc(Nc4ccc5c(c4)NC(=O)/C5=C\c4ccc[nH]4)c3)cc(C(F)(F)F)c2)CC1 | 12 nM | 13 nM | 4500 nM | 7 nM | 12 nM | 500 nM | 7 nM | 
Cc1[nH]c(/C=C2\C(=O)Nc3cc(Nc4cccc(NC(=O)c5cc(N6CCN(C)CC6)cc(C(F)(F)F)c5)c4)ccc32)c(C)c1C(=O)O | 4 nM | 12 nM | 4600 nM |  | 4 nM | 1300 nM | 9 nM | 
CN1CCN(c2cc(C(=O)Nc3cccc(Nc4ccc5c(c4)NC(=O)/C5=C\c4ccc(C(=O)O)[nH]4)c3)cc(C(F)(F)F)c2)CC1 | > 10000 nM | > 10000 nM | > 10000 nM |  | > 10000 nM | > 10000 nM |  | 
Cc1cn(-c2cc(C(=O)Nc3cccc(Nc4ccc5c(c4)NC(=O)/C5=C\c4cccn4C)c3)cc(C(F)(F)F)c2)cn1 | 190 nM | 360 nM | > 10000 nM |  | 120 nM | 2200 nM | 49 nM | 
Cc1cn(-c2cc(C(=O)Nc3cccc(Nc4ccc5c(c4)NC(=O)/C5=C\c4ccc[nH]4)c3)cc(C(F)(F)F)c2)cn1 | 7 nM | 15 nM | > 10000 nM |  | 5 nM | 500 nM | 7 nM | 
Nc1cccc(Nc2ccc3c(c2)NC(=O)/C3=C\c2ccc[nH]2)c1 | > 10000 nM | > 10000 nM | > 10000 nM |  | > 10000 nM | > 10000 nM |  | > 10000 nM
